Reference: ChEMBL document CHEMBL1143238, “Oxazaborolidine derivatives inducing autoinducer-2 signal transduction in Vibrio harveyi” (2008)
Values after ≈ are worked out from the molar mass of the structure shown. Active and inactive are the calls of the source. No cut-off for these calls is given here.

Tests used:
[1] = test system: Vibrio harveyi; assay: Induction of bioluminescence in Vibrio harveyi BB170 mutant (sensor 1-, sensor 2+) at 600 uM; assay type: functional, organism-based
In short: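 Strain was grown in AB medium at 30 °C with shaking to 1.5–2.5 · 10^9 CFU/ml (15–16 h), then diluted 1:5000 or 1:10,000 into fresh AB medium containing compound. Incubation was at 30 °C for about 7 h with luminescence monitoring. Light was normalized to CFU or OD595. Fold induction over endogenous luminescence was taken at the minimum-luminescence point (3–4 h). Negative control was fresh AB medium; positive control was 10% v/v BB152 spent medium.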

[2] = test system: Vibrio harveyi; assay: Antibacterial activity against Vibrio harveyi MM77 mutant after 18 hrs; assay type: functional
In short: (§1)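 Strains were grown aerobically at 30 °C with shaking in AB medium. Growth was read as OD595 after 18 h incubation. Each experiment was run in triplicate and repeated three times.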

[3] = test system: Vibrio harveyi; assay: Antibacterial activity against Vibrio harveyi BB170 mutant after 18 hrs; assay type: functional; in short: as §1
[4] = test system: Vibrio harveyi; assay: Antibacterial activity against Vibrio harveyi BB886 mutant after 18 hrs; assay type: functional; in short: as §1

Row | Structure (SMILES) | Activity [1] | MIC [2] [mM] | MIC [3] [mM] | MIC [4] [mM]
1 | C[C@H]1[C@@H](c2ccccc2)OB(c2ccccc2)N1C | Active |  |  | 
2 | C[C@H]1NB(c2ccccc2)O[C@@H]1c1ccccc1 |  | 10 (≈ 2370 µg/mL) | 10 (≈ 2370 µg/mL) | 10 (≈ 2370 µg/mL)
3 | CC1(C)COB(c2ccccc2)N1 |  | 10 (≈ 1750 µg/mL) |  | 5 (≈ 875 µg/mL)
4 | CCCCB1O[C@H](c2ccccc2)[C@H](C)N1C |  | 10 (≈ 2310 µg/mL) |  | 10 (≈ 2310 µg/mL)
